In brackets after ≈: the same amount, converted by molar mass.
What was measured:
[1] = Clearance in Sprague-Dawley rat at 1 mg/kg, iv administered as single dose by LC-MS/MS analysis; type: ADME, organism-based; conditions: in vivo
How it was run: (§1)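 Single 1 mg/kg i.v. dose as a solution to Sprague–Dawley rats (n = 3/group); vehicle 20% HP-β-CD in one study series, 1:1 PEG400/H2O in the other; plasma PK parameters derived.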

[2] = Fraction unbound in rat brain at 5 uM after 5 hrs by equilibrium dialysis method; type: ADME, tissue-based
How it was run: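 Rat brain tissue binding, reported as fraction unbound, at 5 μM compound.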

[3] = Hepatic extraction ratio in human liver microsomes at 1 uM measured after 60 mins in presence of NADPH by LC-MS/MS analysis; type: ADME, microsome; conditions: read-out: ERH
How it was run: (§2)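 Human or rat liver microsomal stability at 1 μM; results expressed as extraction ratio, i.e. predicted hepatic clearance divided by species-specific hepatic blood flow.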

[4] = test system: Rattus norvegicus; experiment: Ex vivo receptor occupancy at GluA/TARPgamma8 in Sprague-Dawley rat assessed as reduction in [3H]JNJ-56022486 receptor labeling in hippocampus at 3 mg/kg, po at Tmax by autoradiography relative to control; type: functional
How it was run: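 Rats (Sprague–Dawley, n = 2/dose group) dosed orally with suspensions in 0.5% HPMC at 3 or 10 mg/kg; hippocampal GluA/γ-8 occupancy at Tmax by ex vivo autoradiography with [3H]12 radiotracer; brain (ng/g) and plasma (ng/mL) concentrations taken at Tmax.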

[5] = Half life in Sprague-Dawley rat at 1 mg/kg, iv administered as single dose by LC-MS/MS analysis; type: ADME, organism-based; conditions: in vivo; how it was run: as §1
[6] = test system: Rattus norvegicus; experiment: Ex vivo receptor occupancy at GluA/TARPgamma8 in po dosed Sprague-Dawley rat assessed as plasma concentration causing 50% reduction in [3H]JNJ-56022486 receptor labeling in hippocampus at ED50 at Tmax by autoradiography; type: functional, organism-based
How it was run: (§3)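 Oral dose–response in Sprague–Dawley rats, n = 3/dose (8 doses in one study; vehicle 0.5% HPMC or 20% HP-β-CD); hippocampal occupancy measured at Tmax by ex vivo autoradiography using [3H]-12; EC50 expressed against plasma (ng/mL) or brain (ng/g) exposure, ED50 against dose.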

[7] = Thermodynamic solubility of the compound in fasted state simulated intestinal fluid at pH 6.5 incubated under stirred condition for 3 days; conditions: read-out: Therm_solubility
[8] = Hepatic extraction ratio in rat liver microsomes at 1 uM measured after 60 mins in presence of NADPH by LC-MS/MS analysis; type: ADME, microsome; conditions: read-out: ERH; how it was run: as §2
[9] = test system: Rattus norvegicus; experiment: Ex vivo receptor occupancy at GluA/TARPgamma8 in po dosed Sprague-Dawley rat assessed as brain concentration causing 50% reduction in [3H]JNJ-56022486 receptor labeling in hippocampus at Tmax by autoradiography; type: functional, organism-based; how it was run: as §3
[10] = Thermodynamic solubility of the compound in simulated gastric fluid at pH 1.6 incubated under stirred condition for 3 days; type: physicochemical; conditions: read-out: Therm_solubility
How it was run: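 Thermodynamic solubility (μM) determined in simulated gastric fluid at pH 1.6 and in fasted state simulated intestinal fluid at pH 6.5.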

[11] = Protein binding in human plasma assessed as unbound fraction at 1 uM measured after 6 hrs by equilibrium dialysis method; type: ADME, cell-free
How it was run: (§4)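 Human or rat plasma protein binding at 1 μM compound, expressed as fraction unbound (fub).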

[12] = Volume of distribution at steady state in Sprague-Dawley rat at 1 mg/kg, iv administered as single dose by LC-MS/MS analysis; type: ADME, organism-based; conditions: in vivo, read-out: Vdss; how it was run: as §1
[13] = test system: Rattus norvegicus; experiment: Ex vivo receptor occupancy at GluA/TARPgamma8 in po dosed Sprague-Dawley rat assessed as reduction in [3H]JNJ-56022486 receptor labeling in hippocampus measured within 10 mins by autoradiography; type: functional
[14] = test system: Rattus norvegicus; experiment: Ex vivo receptor occupancy at GluA/TARPgamma8 in po dosed Sprague-Dawley rat assessed as brain concentration causing 50% reduction in [3H]JNJ-56022486 receptor labeling in hippocampus at ED50 at Tmax by autoradiography; type: functional, organism-based; how it was run: as §3
[15] = target: GRIA1/CACNG2 (Homo sapiens, UniProt P42261+Q9Y698); experiment: Modulation of recombinant human GluA1 flop isoform/TARPgamma2 expressed in HEK293F cells assessed as blockade of glutamate-induced calcium flux by calcium 5/6 dye based FLIPR assay; type: cell-based
GRIA1/CACNG2, sequence (P42261 whole entry, canonical isoform): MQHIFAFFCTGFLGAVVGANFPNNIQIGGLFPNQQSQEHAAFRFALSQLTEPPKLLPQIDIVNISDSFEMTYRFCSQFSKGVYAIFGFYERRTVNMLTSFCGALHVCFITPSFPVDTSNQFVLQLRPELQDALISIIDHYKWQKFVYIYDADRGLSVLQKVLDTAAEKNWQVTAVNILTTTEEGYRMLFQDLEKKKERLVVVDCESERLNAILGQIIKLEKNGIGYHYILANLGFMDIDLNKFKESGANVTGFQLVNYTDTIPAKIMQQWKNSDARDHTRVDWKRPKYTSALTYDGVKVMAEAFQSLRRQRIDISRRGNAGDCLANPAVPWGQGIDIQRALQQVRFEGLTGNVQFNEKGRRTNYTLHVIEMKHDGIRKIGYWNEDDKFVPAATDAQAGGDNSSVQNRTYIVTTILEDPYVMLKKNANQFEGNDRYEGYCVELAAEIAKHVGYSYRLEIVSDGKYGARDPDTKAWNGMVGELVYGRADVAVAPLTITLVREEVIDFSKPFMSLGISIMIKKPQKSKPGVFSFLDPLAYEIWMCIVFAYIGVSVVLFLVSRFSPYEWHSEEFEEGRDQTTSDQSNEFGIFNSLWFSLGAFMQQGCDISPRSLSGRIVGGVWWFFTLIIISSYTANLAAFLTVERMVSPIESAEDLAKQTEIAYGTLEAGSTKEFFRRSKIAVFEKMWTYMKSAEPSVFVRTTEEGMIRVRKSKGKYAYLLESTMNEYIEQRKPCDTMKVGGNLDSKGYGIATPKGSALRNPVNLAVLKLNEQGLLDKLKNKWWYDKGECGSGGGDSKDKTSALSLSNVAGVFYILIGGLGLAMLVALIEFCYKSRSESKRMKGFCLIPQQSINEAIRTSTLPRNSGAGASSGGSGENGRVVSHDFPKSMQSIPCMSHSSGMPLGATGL
GRIA1/CACNG2, sequence (Q9Y698 whole entry, canonical isoform): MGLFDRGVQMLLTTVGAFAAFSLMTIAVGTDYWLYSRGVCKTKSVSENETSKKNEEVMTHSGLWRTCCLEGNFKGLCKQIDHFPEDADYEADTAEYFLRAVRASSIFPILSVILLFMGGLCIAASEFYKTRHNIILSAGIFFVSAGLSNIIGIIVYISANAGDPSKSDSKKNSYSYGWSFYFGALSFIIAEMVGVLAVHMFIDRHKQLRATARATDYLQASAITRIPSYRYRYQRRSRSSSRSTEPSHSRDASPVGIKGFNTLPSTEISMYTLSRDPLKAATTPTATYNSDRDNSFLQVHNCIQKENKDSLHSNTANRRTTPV
How it was run: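 HEK-293 cells transiently expressing human GluA1o cotransfected with γ-2; FLIPR calcium-flux read-out; pIC50 reported; n = 1, run in triplicate.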

[16] = test system: Rattus norvegicus; experiment: Ex vivo receptor occupancy at GluA/TARPgamma8 in po dosed Sprague-Dawley rat assessed as plasma concentration causing 50% reduction in [3H]JNJ-56022486 receptor labeling in hippocampus at Tmax by autoradiography; type: functional, organism-based; how it was run: as §3
[17] = species on record: Homo sapiens; experiment: Selectivity ratio of IC50 for recombinant human GluA1 flop isoform/TARPgamma2 expressed in HEK293F cells to IC50 for recombinant human GluA1 flop isoform/TARPgamma8 expressed in HEK293F cells; type: cell-based
How it was run: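 Calcium-flux (FLIPR) inhibition in HEK-293 cells, giving pIC50 for each receptor. For γ-8, cells expressed a human GluA1o–γ-8 fusion construct, with at least three assays run in triplicate and reported as mean ± SD. For γ-2, cells expressed human GluA1-flop cotransfected with γ-2. The ratio compares the γ-2 IC50 with the γ-8 IC50.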

[18] = Protein binding in rat plasma assessed as unbound fraction at 1 uM measured after 6 hrs by equilibrium dialysis method; type: ADME, cell-free; how it was run: as §4
[19] = Apparent permeability across basolateral to apical side in MDCK-MDR1 cells at 5 uM measured after 60 mins by LC-MS/MS analysis; type: ADME, cell-based, Canis lupus familiaris; conditions: dog
How it was run: (§5)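 Bidirectional apparent permeability measured in Madin–Darby canine kidney cells transfected with the MDR1 (P-gp) gene; Papp reported in ×10–6 cm/s.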

[20] = Apparent permeability across apical to basolateral side in MDCK-MDR1 cells at 5 uM measured after 60 mins by LC-MS/MS analysis; type: ADME, cell-based, Canis lupus familiaris; conditions: dog; how it was run: as §5
[21] = target: GRIA1/CACNG8 (Homo sapiens, UniProt P42261+Q8WXS5); experiment: Modulation of recombinant human GluA1 flop isoform/TARPgamma8 expressed in HEK293F cells assessed as blockade of glutamate-induced calcium flux by calcium 5/6 dye based FLIPR assay; type: cell-based
GRIA1/CACNG8, sequence (P42261 whole entry, the tested form may be a part, canonical isoform): as the sequence (P42261 whole entry, canonical isoform) above
GRIA1/CACNG8, sequence (Q8WXS5 whole entry, the tested form may be a part, canonical isoform): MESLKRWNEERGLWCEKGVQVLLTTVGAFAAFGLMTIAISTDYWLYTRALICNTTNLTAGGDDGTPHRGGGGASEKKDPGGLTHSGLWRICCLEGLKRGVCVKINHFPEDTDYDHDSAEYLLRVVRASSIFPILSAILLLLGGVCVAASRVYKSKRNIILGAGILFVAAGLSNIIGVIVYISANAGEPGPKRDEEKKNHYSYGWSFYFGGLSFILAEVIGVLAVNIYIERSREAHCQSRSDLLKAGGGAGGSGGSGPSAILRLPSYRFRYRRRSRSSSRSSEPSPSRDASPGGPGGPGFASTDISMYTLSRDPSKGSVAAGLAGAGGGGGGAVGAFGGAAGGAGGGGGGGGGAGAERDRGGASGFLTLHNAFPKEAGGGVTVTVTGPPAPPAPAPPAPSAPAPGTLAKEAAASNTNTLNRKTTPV
How it was run: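 HEK-293 cells expressing a human GluA1o-γ-8 fusion construct; FLIPR calcium-flux read-out; pIC50 reported as mean and standard deviation of at least three assays run in triplicate.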

[22] = Volume of distribution at steady state in Sprague-Dawley rat at 1 mg/kg, iv or 5 mg/kg, po administered as single dose by LC-MS/MS analysis; type: ADME, organism-based; conditions: in vivo, read-out: Vdss; how it was run: as §1
[23] = Cmax in Sprague-Dawley rat at 5 mg/kg, po administered as single dose by LC-MS/MS analysis; type: ADME, organism-based; design: dose 5 mg/kg, route oral; conditions: in vivo
How it was run: (§6)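 Sprague–Dawley rats (n = 3/group) given compound as a solution in 20% HP-β-CD, 1 mg/kg i.v. and 5 mg/kg p.o.; plasma pharmacokinetics derived from these arms.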

[24] = Oral bioavailability in Sprague-Dawley rat at 5 mg/kg administered as single dose by LC-MS/MS analysis; type: ADME, organism-based; conditions: in vivo; how it was run: as §6
[25] = Ratio of unbound brain to plasma concentration in Sprague-Dawley rat at 1 mg/kg, iv or 5 mg/kg, po administered as single dose by LC-MS/MS analysis; type: ADME, organism-based; conditions: brain and plasma, read-out: K(p,uu,brain)

Row | Structure (SMILES) | hepatic extraction ratio at 1 h, 1 µM [3] | solubility thermodynamic at 72 h [7] [µM] | hepatic extraction ratio at 1 h, 1 µM [8] | solubility thermodynamic at 72 h [10] [µM] | fraction unbound at 6 h, 1 µM [11] | IC50 [15] [nM] | Papp B→A at 1 h, 5 µM [19] [×10⁻⁶ cm/s] | Papp A→B at 1 h, 5 µM [20] [×10⁻⁶ cm/s] | IC50 [21] [nM] | other results
1 | Cc1cc(-c2c(Cl)cccc2OC(F)(F)F)cc2c1NC(=O)C2 | 0.5 | 55 (≈ 18.8 µg/mL) | 0.4 | < 4 | 0.3 | 10000 | – | – | – | clearance [1]: 28 mL/min/kg; fraction unbound at 5 h, 5 µM [2]: 0.4; Occ [4]: 82%; half-life [5]: 1.9 h; EC50 [6]: 9 ng/mL (≈ 0.0263 µM); EC50 [9]: 71 ng/g; Vd [12]: 3.5 L/kg; ED50 [13]: 0.6 mg/kg; EC50 [14]: 71 ng/g; EC50 [16]: 9 ng/mL (≈ 0.0263 µM); Ratio IC50 [17]: > 1000; fraction unbound at 6 h, 1 µM [18]: 0.6
2 | N#Cc1cccc(Cl)c1-c1ccc2[nH]c(=O)[nH]c2c1 | < 0.3 | 5 (≈ 1.35 µg/mL) | < 0.2 | < 4 | – | > 10000 | 70 | 14 | 251 | –
3 | COc1cccc(Cl)c1-c1ccc2[nH]c(=O)[nH]c2c1 | 0.3 | 142 (≈ 39 µg/mL) | 0.6 | 19 (≈ 5.22 µg/mL) | – | > 10000 | 50 | 26 | 126 | –
4 | Cc1cccc(Cl)c1-c1ccc2[nH]c(=O)[nH]c2c1 | < 0.3 | 146 (≈ 37.8 µg/mL) | 0.6 | < 4 | 0.9 | > 10000 | 32 | 25 | 50.1 | –
5 | Cc1cccc(C)c1-c1ccc2c(c1)CC(=O)N2 | – | – | – | – | – | > 10000 | – | – | – | –
6 | O=C1Cc2cc(-c3c(Cl)cccc3OC(F)(F)F)cc(F)c2N1 | – | – | – | – | – | – | – | – | 2.51 | –
7 | O=c1[nH]c2ccc(-c3c(Cl)cccc3C3CC3)cc2[nH]1 | < 0.3 | 90 (≈ 25.6 µg/mL) | 0.5 | < 4 | 0.2 | > 10000 | 18 | 10 | – | clearance [1]: 21 mL/min/kg; half-life [5]: 2.7 h; EC50 [9]: 1611 ng/g; Vd [22]: 4.6 L/kg; ED50 [13]: 3.2 mg/kg; Cmax [23]: 502 ng/mL; EC50 [16]: 486 ng/mL (≈ 1.71 µM); bioavailability [24]: 121%; Kp uu [25]: 0.3
8 | N#CCc1cccc(Cl)c1-c1ccc2[nH]c(=O)[nH]c2c1 | < 0.3 | 230 (≈ 65.3 µg/mL) | 0.6 | 26 (≈ 7.38 µg/mL) | – | > 10000 | 70 | 6.6 | 10 | –
